# T cruzi HTS: blocks T. cruzi growth inside host cells. intracellular Trypanosoma cruzi in host cells, plate reader. AID 651903. 4.9% of 22,000 active. activity score (inhibition), % at 5.01 µM; in the data active = activity score above about 55%;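 note: parasites and compound incubated about four days before reading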
# INS-1E ATP HTS: INS-1E beta cell protection from cytokine death | INS-1E cytokine-induced death, ATP luminescence, 48 h; normalised: neutral wells 0, positive control 100 | protection from cytokine-induced ATP loss, % at 10 µM | 0.1% of 20,000 active | AID 488910;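 active = mean replicate protection from cytokine-induced ATP loss at least 50% and at least 75% of replicates each reaching 50%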
#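 Test system: INS-1E rat cells | Quantity: 8000 cells per well | Medium: Phenol-red-free RPMI with 5% fetal bovine serum | Reagent: Cytokine cocktail of IFN-γ, TNF-α and IL-1β | Doses: One compound concentration, pin transfer | Timing: 48 h co-treatment, 10 min post-lysis read | Technique: Luminescent ATP assay (CellTiter-Glo)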
# A1 apoptosis 2: blocks A1, raising caspase activity; MEF A1-2A-BIM cells, caspase-Glo luminescence, 3 h; percent of clofoctol response, DMSO zero; AID 2465; 24,000 tested, under 10 active; caspase activation, % (concentration not given with the values); in the data active = caspase activation above about 5.9%
#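 Test system – A1-2A-BIM-expressing MEF cells · Input – 2500 cells/well · Medium – RPMI-1640 growth medium with 10% FBS · Compound dosing – 50 nL pinned compound · Timing – 3 h compound exposure at 37 °C · Technique – Caspase-Glo luminescence (DEVD substrate) · Evaluation – Caspase-3/7 activity from luminescence increase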
# A number is an active result; i = inactive; ? = inconclusive; nt = no result given. Shown is part of a subset that was picked to be rich in hits.
SMILES,T cruzi HTS,INS-1E ATP HTS,A1 apoptosis 2
C[C@@H]1CN([C@H](C)CO)C(=O)Cc2cc(NC(=O)Nc3cccc4ccccc34)ccc2O[C@@H]1CN(C)Cc1ccc(Oc2ccccc2)cc1,69.1,i,i
COCC1=C([C@H](O)CCc2ccccc2)[C@H](CO)[C@@H]2C(=O)N(Cc3ccccc3)C(=O)[C@@H]2C1,nt,nt,i
CC(C)NC(=O)Nc1ccc2c(c1)C(=O)N([C@H](C)CO)C[C@@H](C)[C@H](CN(C)C(=O)Nc1ccc(C(F)(F)F)cc1)OCCCC[C@H](C)O2,nt,nt,i
C[C@H](CO)N1C[C@H](C)[C@@H](CN(C)S(=O)(=O)c2ccc(F)cc2)Oc2c(NC(=O)c3nc4ccccc4s3)cccc2C1=O,?,i,nt
C[C@@H]1CN([C@H](C)CO)C(=O)Cc2cc(NC(=O)NC3CCCCC3)ccc2O[C@H]1CN(C)Cc1ccc(-c2ccccc2)cc1,75,i,nt
C[C@@H]1CCCCO[C@@H](CN(C)C(=O)Nc2ccc(C(F)(F)F)cc2)[C@@H](C)CN([C@H](C)CO)C(=O)c2cc(NS(=O)(=O)c3ccccc3)ccc2O1,60.7,i,nt
O=C(N/N=C/c1ccc(O)cc1O)c1ccccc1O,67.0,i,i
C[C@H](CO)N1C[C@H](C)[C@H](CN(C)Cc2ccc3c(c2)OCO3)Oc2ccc(NC(=O)Nc3ccc4c(c3)OCO4)cc2CC1=O,i,i,i
C[C@@H]1CN([C@H](C)CO)C(=O)Cc2cc(NS(=O)(=O)c3ccc(Cl)cc3)ccc2O[C@H]1CN(C)Cc1ccccc1,73,i,nt
C[C@@H]1CN([C@@H](C)CO)C(=O)c2cccc(NC(=O)C3CCCCC3)c2O[C@@H]1CN(C)Cc1ccc(Oc2ccccc2)cc1,i,i,nt
C[C@H]1CN([C@@H](C)CO)C(=O)c2cccc(NC(=O)c3nc4ccccc4s3)c2O[C@H]1CN(C)Cc1ccc2c(c1)OCO2,57.3,i,nt
N#Cc1ccc(/C=N/NC(=O)CCCCCC(=O)NO)cc1,nt,nt,i
Cc1ccc(S(=O)(=O)Nc2cccc3c2O[C@H](CN(C)Cc2ccc(C(=O)Nc4ccccc4N)cc2)[C@@H](C)CN([C@H](C)CO)C3=O)cc1,nt,nt,i
C[C@H](CO)N1C[C@H](C)[C@@H](CN(C)Cc2ccc3c(c2)OCO3)Oc2c(NC(=O)c3ccncc3)cccc2C1=O,76.1,i,i
O=C(CCCCCC(=O)N/N=C/c1cccnc1Br)NO,nt,nt,i
C[C@H](CO)N1C[C@H](C)[C@H](CN(C)S(C)(=O)=O)Oc2ncc(C#Cc3ccc(F)cc3)cc2C1=O,i,nt,nt
O=C(O)CCCCCCC(=O)N=NC=C1C=CN(O)C=C1,i,i,i
O=C(CCCCCCC(=O)Nc1ccccc1O)N/N=C/c1ccc(Br)cc1,i,i,nt
COc1cc(Cl)c(/C=N/NC(=O)CCCCCCC(=O)Nc2ccccc2O)c(Cl)c1OC,i,i,nt
C[C@H]1CN([C@@H](C)CO)C(=O)Cc2cc(NC(=O)Nc3ccc(F)cc3)ccc2O[C@H]1CN(C)Cc1ccc2c(c1)OCO2,i,i,nt
Cc1ccc(S(=O)(=O)N(C)C[C@@H]2Oc3c(NC(=O)CCCCCC(=O)Nc4ccccc4N)cccc3C(=O)N([C@H](C)CO)C[C@@H]2C)cc1,73,i,i
COCC1=C2[C@@H](c3ccccc3)OB(O)C[C@@H]2[C@@H]2C(=O)N(C)C(=O)[C@@H]2C1,nt,nt,i
C[C@H]1CN([C@@H](C)CO)C(=O)c2cccc(NC(=O)c3ccncc3)c2O[C@@H]1CN(C)Cc1ccc(C(=O)O)cc1,i,i,i
C[C@@H]1CCCCO[C@H](CN(C)C(=O)Nc2ccc(C(F)(F)F)cc2)[C@@H](C)CN([C@H](C)CO)C(=O)c2cc(NC(=O)Nc3cccc4ccccc34)ccc2O1,67,i,i
C[C@@H]1CN([C@H](C)CO)C(=O)Cc2cc(NC(=O)Cc3cn(C)c4ccccc34)ccc2O[C@@H]1CN(C)Cc1ccc(C(=O)Nc2ccccc2N)cc1,72,i,i
SMILES,T cruzi HTS,INS-1E ATP HTS,A1 apoptosis 2
C[C@H](CO)N1C[C@H](C)[C@H](CN(C)Cc2ccc(C(F)(F)F)cc2)Oc2ccc(NC(=O)Nc3ccc4c(c3)OCO4)cc2CC1=O,67.2,i,i
CC(/C=C/C(=O)NO)=C\c1ccccc1OCc1cn(CCNC(=O)Nc2ccccc2)nn1,nt,nt,i
C[C@H](CO)N1C[C@H](C)[C@H](CN(C)Cc2cccc(C(F)(F)F)c2)Oc2ncc(-c3ccccc3)cc2C1=O,i,nt,nt
O=C(CCCCCCC(=O)Nc1ccccc1O)N/N=C/c1c[nH]c2ccccc12,i,i,i
CN(CCO)c1ccc(/C=N/NC(=O)c2ccccn2)cc1,i,i,i
C[C@@H]1CN([C@H](C)CO)C(=O)c2cc(NC(=O)c3ccccc3)ccc2O[C@@H](C)CCCCO[C@H]1CN(C)C(=O)Nc1ccc(C(F)(F)F)cc1,nt,nt,i
C[C@H](CO)N1C[C@H](C)[C@@H](CN(C)Cc2ccc(Oc3ccccc3)cc2)Oc2ccc(NC(=O)Nc3ccc(C(F)(F)F)cc3)cc2C1=O,i,i,i
C[C@H](CO)N1C[C@H](C)[C@@H](CN(C)S(=O)(=O)c2ccc(Cl)cc2)Oc2ccc(NS(=O)(=O)c3ccc(Cl)cc3)cc2C1=O,i,i,i
C[C@@H]1CN([C@H](C)CO)C(=O)c2cc(N(C)C)ccc2O[C@@H](C)CCCCO[C@@H]1CN(C)S(C)(=O)=O,nt,nt,i
O=C(C1=C[C@@H](c2ccc3c(c2)Cc2ccccc2-3)C[C@@H](OCc2ccc(CO)cc2)O1)N1CCCCC1,nt,nt,i
C[C@H]1CN([C@@H](C)CO)C(=O)Cc2cc(NS(=O)(=O)c3ccc(F)cc3)ccc2O[C@H]1CN(C)Cc1ccc(-c2ccccc2)cc1,i,i,i
C[C@@H]1CCCCO[C@H](CN(C)S(=O)(=O)c2ccc(Cl)cc2)[C@@H](C)CN([C@H](C)CO)C(=O)c2cc(NC(=O)Nc3ccc(C(F)(F)F)cc3)ccc2O1,71,i,i
Cc1ncc(CO)c(/C=N/NC(=O)CCCCCCC(=O)Nc2ccccc2O)c1O,i,i,i
C[C@H]1CN([C@@H](C)CO)C(=O)Cc2cc(N(C)C)ccc2O[C@H]1CN(C)Cc1ccc(Oc2ccccc2)cc1,76,i,nt
COc1ccc(NC(=O)CN=[N+]=[N-])cc1OC,nt,nt,i
CCN(CC)c1ccc(/C=N/NC(=O)c2ccccn2)c(O)c1,nt,nt,i
C[C@@H]1CCCCO[C@@H](CN(C)Cc2ccc(C(=O)Nc3ccccc3N)cc2)[C@@H](C)CN([C@H](C)CO)C(=O)c2cc(NS(=O)(=O)c3ccc(Cl)cc3)ccc2O1,78,i,i
CC1=C(C/C=N/NC(=O)c2ccc(C(=O)NO)cc2)C(C)(C)CCC1,nt,nt,i
COc1ccc(CN(C)C[C@@H]2Oc3ccc(NC(=O)Nc4cccc5ccccc45)cc3CC(=O)N([C@H](C)CO)C[C@H]2C)cc1,65.0,i,i
C[C@@H]1CN([C@H](C)CO)C(=O)c2cccc(NC(=O)c3ccncc3)c2O[C@@H]1CN(C)Cc1ccc2c(c1)OCO2,i,i,i
